# Measured values reported in paper PMC6138487 (British Journal of Clinical Pharmacology, 2018).
# Marks after values point to notes of the source that are not given here.
# Columns and labels:
# Type in all cases: in vivo, human
# [1] = Pharmacokinetics of elobixibat; conditions: for C1max / t1(1/2) / C8max / t8(1/2) / C14max / t14(1/2): geometric mean (CV)
# Procedure, shortened: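 Once-daily oral dosing before breakfast for 14 days. Plasma was drawn predose and at 0.5–12 h on Days –1, 1, 8 and 14, plus intermittent days to Day 21. Measured by LC–MS/MS (LLOQ 10.0 pg ml–1). Noncompartmental Cmax and AUC(0–t) on log-transformed values. Accumulation ratios were Day 8/Day 1 and Day 14/Day 1. Sex effect was expressed as back-transformed male/female LSM ratio.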
# [2] = test system: plasma 7α‐hydroxy‐4‐cholesten‐3‐one (C4); assay: Plasma C4 level, M-test; conditions: Day 8 and Day 14; P < 0.001 except 2.5 mg day^–1
# [3] = test system: serum low‐density lipoprotein cholesterol (LDL‐C); assay: Serum LDL-C level, M-test; conditions: Day 8 and Day 14; P < 0.001 except 2.5 mg day^–1
# [4] = test system: serum high‐density lipoprotein cholesterol (HDL‐C); assay: Serum HDL-C level, M-test
# [5] = test system: patients with chronic constipation; assay: Adverse events, S-test
# Procedure, shortened: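 Crossover study with patients randomized 5:1 to test compound (2.5–20 mg) or placebo. Single oral dose on Day 1, taken 15 min before breakfast or without breakfast, then 6-day washout. The alternative regimen was given on Day 8, followed by 5-day observation. Inpatient Day –2 to Day 14. AE type, severity and incidence recorded with vital signs, ECG and laboratory tests. Dose trend by Cochran–Armitage test.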
# [6] = Day 1, 2.5 mg once daily before breakfast
# [7] = Day 1, 5 mg once daily before breakfast
# [8] = Day 1, 10 mg once daily before breakfast
# [9] = Day 1, 15 mg once daily before breakfast
# [10] = Day 1, 20 mg once daily before breakfast
# [11] = Day 8, 2.5 mg once daily before breakfast
# [12] = Day 8, 5 mg once daily before breakfast
# [13] = Day 8, 10 mg once daily before breakfast
# [14] = Day 8, 15 mg once daily before breakfast
# [15] = Day 8, 20 mg once daily before breakfast
# [16] = Day 14, 2.5 mg once daily before breakfast
# [17] = Day 14, 5 mg once daily before breakfast
# [18] = Day 14, 10 mg once daily before breakfast
# [19] = Day 14, 15 mg once daily before breakfast
# [20] = Day 14, 20 mg once daily before breakfast
# [21] = M-test Day 8, linear mixed effect model
# [22] = M-test Day 14, linear mixed effect model
# [23] = single dose 2.5 mg, before breakfast (group n=10)
# [24] = single dose 2.5 mg, no breakfast (group n=10)
# [25] = single dose 5 mg, before breakfast (group n=10)
# [26] = single dose 5 mg, no breakfast (group n=10)
# [27] = single dose 10 mg, before breakfast (group n=10)
# [28] = single dose 10 mg, no breakfast (group n=10)
# [29] = single dose 15 mg, before breakfast (group n=10)
# [30] = single dose 15 mg, no breakfast (group n=10)
# [31] = single dose 20 mg, before breakfast (group n=10)
# [32] = single dose 20 mg, no breakfast (group n=9)
compound,measurement,setting,value
CCCCC1(CCCC)CN(c2ccccc2)c2cc(SC)c(OCC(=O)N[C@@H](C(=O)NCC(=O)O)c3ccccc3)cc2S(=O)(=O)C1 [elobixibat],drug accumulation on multiple administration,[1]; 5 and 15 mg day^–1 dosages (Discussion),slight accumulation
same,C1max,[1]; [6],98.69 (56.9) pg ml^–1
same,t1(1/2),[1]; [6],1.89 (40.9) ^a h
same,C1max,[1]; [7],164.83 (54.7) pg ml^–1
same,t1(1/2),[1]; [7],2.41 (32.7) h
same,C1max,[1]; [8],284.67 (39.6) ^a pg ml^–1
same,t1(1/2),[1]; [8],2.69 (30.7) ^a h
same,C1max,[1]; [9],468.71 (63.7) pg ml^–1
same,t1(1/2),[1]; [9],3.28 (75.7) h
same,C1max,[1]; [10],932.04 (76.3) pg ml^–1
same,t1(1/2),[1]; [10],3.14 (62.4) h
same,C8max,[1]; [11],99.39 (63.6) pg ml^–1
same,t8(1/2),[1]; [11],2.42 (31.2) h
same,C8max,[1]; [12],139.45 (50.7) pg ml^–1
same,t8(1/2),[1]; [12],3.29 (68.9) h
same,C8max,[1]; [13],283.84 (17.9) pg ml^–1
same,t8(1/2),[1]; [13],4.96 (64.1) h
same,C8max,[1]; [14],388.55 (82.0) pg ml^–1
same,t8(1/2),[1]; [14],4.62 (58.2) h
same,C8max,[1]; [15],581.32 (53.6) pg ml^–1
same,t8(1/2),[1]; [15],5.16 (45.2) h
same,C14max,[1]; [16],82.66 (50.4) pg ml^–1
same,t14(1/2),[1]; [16],2.34 (50.8) ^a h
same,C14max,[1]; [17],165.57 (35.0) pg ml^–1
same,t14(1/2),[1]; [17],3.73 (61.0) h
same,C14max,[1]; [18],236.11 (34.4) pg ml^–1
same,t14(1/2),[1]; [18],6.19 (146.0) h
same,C14max,[1]; [19],383.19 (73.5) pg ml^–1
same,t14(1/2),[1]; [19],5.68 (74.9) h
same,C14max,[1]; [20],953.18 (53.6) pg ml^–1
same,t14(1/2),[1]; [20],7.23 (37.5) h
same,"AUC8(0–t), back transformed LSM ratio male/female",[1]; [21],0.9947
same,"C8max, back transformed LSM ratio male/female",[1]; [21],0.8416
same,"AUC14(0–t), back transformed LSM ratio male/female",[1]; [22],0.9863
same,"C14max, back transformed LSM ratio male/female",[1]; [22],0.9675
same,drug accumulation from Cmax (Rac),"[1]; all dosage groups, 90% CIs of Rac included 1.000",No drug accumulation
same,time to steady state of plasma concentration,[1]; multiple administration once daily,≤ 8 days
same,C4 AUEC relative to placebo (ANCOVA),[2],significantly greater
same,LDL‐C AUEC compared to placebo (ANCOVA),[3],significantly greater reductions
same,"HDL‐C levels, trend",[4],no clear trend
same,"AEs associated with gastrointestinal disorders, % of patients",[5]; [23],(40.0) %
same,"AEs associated with gastrointestinal disorders, n of patients",[5]; [23],4
same,"Any AEs, % of patients",[5]; [23],(40.0) %
same,"Any AEs, n of patients",[5]; [23],4
same,"abdominal distention, % of patients",[5]; [23],(20.0) %
same,"abdominal distention, n of patients",[5]; [23],2
same,"abdominal pain lower, % of patients",[5]; [23],(20.0) %
same,"abdominal pain lower, n of patients",[5]; [23],2
same,"diarrhoea, n of patients",[5]; [23],0
same,"AEs associated with gastrointestinal disorders, % of patients",[5]; [24],(20.0) %
same,"AEs associated with gastrointestinal disorders, n of patients",[5]; [24],2
same,"Any AEs, % of patients",[5]; [24],(40.0) %
same,"Any AEs, n of patients",[5]; [24],4
same,"abdominal distention, n of patients",[5]; [24],0
same,"abdominal pain lower, % of patients",[5]; [24],(10.0) %
same,"abdominal pain lower, n of patients",[5]; [24],1
same,"diarrhoea, n of patients",[5]; [24],0
same,"AEs associated with gastrointestinal disorders, % of patients",[5]; [25],(80.0) %
same,"AEs associated with gastrointestinal disorders, n of patients",[5]; [25],8
same,"Any AEs, % of patients",[5]; [25],(80.0) %
same,"Any AEs, n of patients",[5]; [25],8
same,"abdominal distention, n of patients",[5]; [25],0
same,"abdominal pain lower, % of patients",[5]; [25],(40.0) %
same,"abdominal pain lower, n of patients",[5]; [25],4
same,"diarrhoea, % of patients",[5]; [25],(40.0) %
same,"diarrhoea, n of patients",[5]; [25],4
same,"AEs associated with gastrointestinal disorders, % of patients",[5]; [26],(50.0) %
same,"AEs associated with gastrointestinal disorders, n of patients",[5]; [26],5
same,"Any AEs, % of patients",[5]; [26],(50.0) %
same,"Any AEs, n of patients",[5]; [26],5
same,"abdominal distention, % of patients",[5]; [26],(20.0) %
same,"abdominal distention, n of patients",[5]; [26],2
same,"abdominal pain lower, % of patients",[5]; [26],(20.0) %
same,"abdominal pain lower, n of patients",[5]; [26],2
same,"diarrhoea, % of patients",[5]; [26],(30.0) %
same,"diarrhoea, n of patients",[5]; [26],3
same,"AEs associated with gastrointestinal disorders, % of patients",[5]; [27],(10.0) %
same,"AEs associated with gastrointestinal disorders, n of patients",[5]; [27],1
same,"Any AEs, % of patients",[5]; [27],(20.0) %
same,"Any AEs, n of patients",[5]; [27],2
same,"abdominal distention, n of patients",[5]; [27],0
same,"abdominal pain lower, % of patients",[5]; [27],(10.0) %
same,"abdominal pain lower, n of patients",[5]; [27],1
same,"diarrhoea, n of patients",[5]; [27],0
same,"AEs associated with gastrointestinal disorders, % of patients",[5]; [28],(10.0) %
same,"AEs associated with gastrointestinal disorders, n of patients",[5]; [28],1
same,"Any AEs, % of patients",[5]; [28],(30.0) %
same,"Any AEs, n of patients",[5]; [28],3
same,"abdominal distention, n of patients",[5]; [28],0
same,"abdominal pain lower, % of patients",[5]; [28],(10.0) %
same,"abdominal pain lower, n of patients",[5]; [28],1
same,"diarrhoea, n of patients",[5]; [28],0
same,"AEs associated with gastrointestinal disorders, % of patients",[5]; [29],(60.0) %
same,"AEs associated with gastrointestinal disorders, n of patients",[5]; [29],6
same,"Any AEs, % of patients",[5]; [29],(60.0) %
same,"Any AEs, n of patients",[5]; [29],6
same,"abdominal distention, % of patients",[5]; [29],(10.0) %
same,"abdominal distention, n of patients",[5]; [29],1
same,"abdominal pain lower, % of patients",[5]; [29],(10.0) %
same,"abdominal pain lower, n of patients",[5]; [29],1
same,"diarrhoea, % of patients",[5]; [29],(50.0) %
same,"diarrhoea, n of patients",[5]; [29],5
same,"AEs associated with gastrointestinal disorders, % of patients",[5]; [30],(100.0) %
same,"AEs associated with gastrointestinal disorders, n of patients",[5]; [30],10
same,"Any AEs, % of patients",[5]; [30],(100.0) %
same,"Any AEs, n of patients",[5]; [30],10
same,"abdominal distention, % of patients",[5]; [30],(20.0) %
same,"abdominal distention, n of patients",[5]; [30],2
same,"abdominal pain lower, % of patients",[5]; [30],(30.0) %
same,"abdominal pain lower, n of patients",[5]; [30],3
same,"diarrhoea, % of patients",[5]; [30],(70.0) %
same,"diarrhoea, n of patients",[5]; [30],7
same,"AEs associated with gastrointestinal disorders, % of patients",[5]; [31],(30.0) %
same,"AEs associated with gastrointestinal disorders, n of patients",[5]; [31],3
same,"Any AEs, % of patients",[5]; [31],(40.0) %
same,"Any AEs, n of patients",[5]; [31],4
same,"abdominal distention, % of patients",[5]; [31],(20.0) %
same,"abdominal distention, n of patients",[5]; [31],2
same,"abdominal pain lower, % of patients",[5]; [31],(10.0) %
same,"abdominal pain lower, n of patients",[5]; [31],1
same,"diarrhoea, n of patients",[5]; [31],0
same,"AEs associated with gastrointestinal disorders, % of patients",[5]; [32],(11.1) %
same,"AEs associated with gastrointestinal disorders, n of patients",[5]; [32],1
same,"Any AEs, % of patients",[5]; [32],(44.4) %
same,"Any AEs, n of patients",[5]; [32],4
same,"abdominal distention, % of patients",[5]; [32],(11.1) %
same,"abdominal distention, n of patients",[5]; [32],1
same,"abdominal pain lower, n of patients",[5]; [32],0
same,"diarrhoea, n of patients",[5]; [32],0
